Assays:
Cyclooxygenase = biological target: T1, Cyclooxygenase (Rattus norvegicus, UniProt P35355+Q63921); experiment: Inhibition of COX in RBL1 cells assessed as reduction in PGE2/D2 production using A23187-induced arachidonic acid as substrate preincubated for 2 hrs followed by A23187 addition measured after 15 mins by LC-MS/MS analysis; type: cell-based
T1 sequence (P35355 whole entry): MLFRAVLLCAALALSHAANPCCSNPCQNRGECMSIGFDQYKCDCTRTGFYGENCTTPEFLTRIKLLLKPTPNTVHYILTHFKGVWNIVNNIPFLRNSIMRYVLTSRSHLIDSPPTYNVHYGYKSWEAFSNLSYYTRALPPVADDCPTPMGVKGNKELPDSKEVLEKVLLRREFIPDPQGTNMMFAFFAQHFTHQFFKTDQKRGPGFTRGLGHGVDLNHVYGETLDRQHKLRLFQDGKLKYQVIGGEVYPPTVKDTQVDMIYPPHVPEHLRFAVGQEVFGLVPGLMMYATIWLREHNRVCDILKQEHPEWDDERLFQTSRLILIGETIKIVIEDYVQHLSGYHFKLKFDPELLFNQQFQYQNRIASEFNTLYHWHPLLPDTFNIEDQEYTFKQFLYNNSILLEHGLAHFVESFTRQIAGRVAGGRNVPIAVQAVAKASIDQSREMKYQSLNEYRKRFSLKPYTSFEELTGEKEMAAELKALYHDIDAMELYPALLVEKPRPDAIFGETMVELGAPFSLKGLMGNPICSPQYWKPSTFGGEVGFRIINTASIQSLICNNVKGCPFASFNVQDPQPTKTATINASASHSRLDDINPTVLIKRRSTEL
T1 sequence (Q63921 whole entry): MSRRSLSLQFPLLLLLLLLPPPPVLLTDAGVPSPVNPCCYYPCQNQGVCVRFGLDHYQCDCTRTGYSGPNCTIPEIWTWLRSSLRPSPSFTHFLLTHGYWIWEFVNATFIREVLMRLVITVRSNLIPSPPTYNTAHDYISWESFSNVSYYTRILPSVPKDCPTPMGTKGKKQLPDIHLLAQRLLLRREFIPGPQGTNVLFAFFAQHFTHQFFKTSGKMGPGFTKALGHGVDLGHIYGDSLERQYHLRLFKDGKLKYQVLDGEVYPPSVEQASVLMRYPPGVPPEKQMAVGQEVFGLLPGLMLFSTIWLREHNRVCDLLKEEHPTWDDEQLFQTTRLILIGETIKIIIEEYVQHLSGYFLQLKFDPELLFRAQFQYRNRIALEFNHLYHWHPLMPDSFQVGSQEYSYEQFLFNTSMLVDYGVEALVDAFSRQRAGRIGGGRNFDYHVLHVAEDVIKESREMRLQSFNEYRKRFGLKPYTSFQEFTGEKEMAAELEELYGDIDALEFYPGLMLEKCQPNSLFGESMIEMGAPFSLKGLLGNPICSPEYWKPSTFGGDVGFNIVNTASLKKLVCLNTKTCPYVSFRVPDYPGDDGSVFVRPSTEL

[1] = biological target: T2, Polyunsaturated fatty acid 5-lipoxygenase (Rattus norvegicus, UniProt P12527); experiment: Inhibition of 5-LOX in RBL1 cells assessed as reduction in LTB4 production using A23187-induced arachidonic acid as substrate preincubated for 2 hrs followed by A23187 addition measured after 15 mins by LC-MS/MS analysis; type: cell-based
T2 sequence (P12527 whole entry): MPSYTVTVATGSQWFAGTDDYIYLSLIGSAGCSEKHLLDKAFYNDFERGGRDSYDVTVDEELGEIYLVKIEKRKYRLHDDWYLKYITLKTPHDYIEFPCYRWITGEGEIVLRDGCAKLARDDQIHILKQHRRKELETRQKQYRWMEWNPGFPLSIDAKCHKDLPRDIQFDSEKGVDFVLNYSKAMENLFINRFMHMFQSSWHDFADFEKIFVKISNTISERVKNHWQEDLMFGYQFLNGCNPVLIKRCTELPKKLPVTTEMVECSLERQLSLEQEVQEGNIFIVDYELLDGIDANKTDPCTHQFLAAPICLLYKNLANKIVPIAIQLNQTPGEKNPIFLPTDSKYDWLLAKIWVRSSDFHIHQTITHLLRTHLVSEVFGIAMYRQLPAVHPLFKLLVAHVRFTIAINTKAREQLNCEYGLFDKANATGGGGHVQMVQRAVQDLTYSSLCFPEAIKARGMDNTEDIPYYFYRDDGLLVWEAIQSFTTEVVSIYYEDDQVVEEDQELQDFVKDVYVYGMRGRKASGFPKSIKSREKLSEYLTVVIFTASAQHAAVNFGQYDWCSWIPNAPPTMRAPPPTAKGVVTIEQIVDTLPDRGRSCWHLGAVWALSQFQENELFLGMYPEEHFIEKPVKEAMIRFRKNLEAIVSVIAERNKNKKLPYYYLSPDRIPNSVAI
How it was run: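 RBL-1 cells incubated 2 h with test compound at several concentrations, then A23187 (12 μM) added for 15 min to trigger arachidonic acid release; LTB4 in culture supernatant quantified by LC–MS/MS. Triplicate samples per concentration; IC50 with 95% confidence interval from sigmoidal curve fit.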

[2] = Dissociation constant, pKa of the compound by capillary electrophoresis method; type: physicochemical
[3] = Effective permeability of the compound by PAMPA; type: ADME; conditions: read-out: Peff
How it was run: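 PAMPA run externally; effective permeability reported together with membrane retention and log apparent permeability coefficient.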

[4] = Effective permeability of the compound assessed as membrane retention by PAMPA relative to control; type: ADME
[5] = n-Octanol-aqueous buffer distribution coefficient, log D of the compound at pH 7.4 by LC-MS method; type: physicochemical

Structure (SMILES) | IC50 (Cyclooxygenase) [µM] | IC50 [1] [µM] | pKa [2] | Papp [3] [×10⁻⁶ cm/s] | R% [4] [%] | logD [5]
CC(C)Cc1ccc(C(C)C2(O)C[S+]([O-])C2)cc1 (centres undefined) | 17.4 | 11.7 |  |  |  | 
O=S1(=O)CC(O)(CCc2ccccc2)C1 |  |  | 9.31 | 12.2 | 10.7 | 1.24
CC(C)Cc1ccc(C2CC(O)=CC2=O)cc1 (centres undefined) | 28.1 | > 100 |  |  |  | 
[O-][S+]1CC(O)(CCc2ccccc2)C1 (centres undefined) |  |  | > 12 | 6.23 | 10 | 1.22
CC(C)Cc1ccc(C(C)C2(O)CSC2)cc1 (centres undefined) | > 100 | 7.6 |  |  |  | 
CC(C)Cc1ccc(C(C)C2(O)CS(=O)(=O)C2)cc1 (centres undefined) | 14.6 | 20.2 |  |  |  | 
CC(C)Cc1ccc(C(C)c2nnn[nH]2)cc1 (centres undefined) | 31.8 | > 100 |  |  |  | 
CC(C)Cc1ccc(C(C)C2(O)COC2)cc1 (centres undefined) | 34.1 | 8.4 |  |  |  | 
OC1(CCc2ccccc2)CSC1 |  |  | > 12 | 13.2 | 11.4 | 2.99
OC1(CCc2ccccc2)COC1 |  |  | > 12 | 8.27 | -11.9 | 2.07
CC(C)Cc1ccc(C(C)C(=O)O)cc1 (centres undefined) [IBUPROFEN] |  | > 100 |  |  |  | 
